Values after ≈ are worked out from the molar mass of the structure shown.
Test system: not listed separately
Test: In vitro evaluation for antibacterial activity against anaerobically grown Treponema hyodysenteriae (94A007)
Assay type: functional
Conditions: Brachyspira hyodysenteriae

Structure (SMILES)	MIC
O=C(O)c1cn(-c2ccc(F)cc2)c2cc(N3C[C@@H]4C[C@H]3CN4)c(F)cc2c1=O	1.56 µg/mL (≈ 3.93 µM)
CN1C2CC[C@@H]1CCN(c1nc3c(cc1F)c(=O)c(C(=O)O)cn3C1CC1)C2	3.13 µg/mL (≈ 8.1 µM)
CN1[C@@H]2CC[C@H]1CN(c1cc3c(cc1F)c(=O)c(C(=O)O)cn3C)C2	0.78 µg/mL (≈ 2.26 µM)
O=C(O)c1cn(C2CC2)c2c(F)c(N3CCN4CCC3CC4)c(F)cc2c1=O	0.78 µg/mL (≈ 2 µM)
C=Cn1cc(C(=O)O)c(=O)c2cc(F)c(N3C[C@H]4CC[C@@H](C3)N4C)cc21	1.56 µg/mL (≈ 4.37 µM)

Test system: Escherichia coli
Test: In vitro antibacterial activity against aerobically grown Escherichia coli (51A538)
Assay type: functional
Conditions: not given
Outline: (§1)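 Agar dilution MICs. Aerobic strains were tested on brain heart infusion agar and incubated aerobically at 37 °C for 18–20 h.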

Structure (SMILES)	MIC
O=C(O)c1cn(-c2ccc(F)cc2)c2cc(N3C[C@@H]4C[C@H]3CN4)c(F)cc2c1=O	0.1 µg/mL (≈ 0.252 µM)
CN1C2CC[C@@H]1CCN(c1nc3c(cc1F)c(=O)c(C(=O)O)cn3C1CC1)C2	0.39 µg/mL (≈ 1.01 µM)
CN1[C@@H]2CC[C@H]1CN(c1cc3c(cc1F)c(=O)c(C(=O)O)cn3C)C2	3.13 µg/mL (≈ 9.06 µM)
O=C(O)c1cn(C2CC2)c2c(F)c(N3CCN4CCC3CC4)c(F)cc2c1=O	0.01 µg/mL (≈ 0.0257 µM)
C=Cn1cc(C(=O)O)c(=O)c2cc(F)c(N3C[C@H]4CC[C@@H](C3)N4C)cc21	0.78 µg/mL (≈ 2.18 µM)

Test system: Clostridium perfringens
Test: microbe, parasite or virus in culture
Assay type: functional
Conditions: not given

Structure (SMILES)	MIC
O=C(O)c1cn(-c2ccc(F)cc2)c2cc(N3C[C@@H]4C[C@H]3CN4)c(F)cc2c1=O	0.2 µg/mL (≈ 0.503 µM)
CN1C2CC[C@@H]1CCN(c1nc3c(cc1F)c(=O)c(C(=O)O)cn3C1CC1)C2	0.78 µg/mL (≈ 2.02 µM)
CN1[C@@H]2CC[C@H]1CN(c1cc3c(cc1F)c(=O)c(C(=O)O)cn3C)C2	1.56 µg/mL (≈ 4.52 µM)
O=C(O)c1cn(C2CC2)c2c(F)c(N3CCN4CCC3CC4)c(F)cc2c1=O	0.1 µg/mL (≈ 0.257 µM)
C=Cn1cc(C(=O)O)c(=O)c2cc(F)c(N3C[C@H]4CC[C@@H](C3)N4C)cc21	0.78 µg/mL (≈ 2.18 µM)

Test system: Actinobacillus pleuropneumoniae
Test: In vitro antibacterial activity against anaerobically grown Actinobacillus pleuropneumoniae ([…])
Assay type: functional
Conditions: not given
Outline: (§2)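 Agar dilution MICs. Anaerobic strains were tested on tryptose agar with 5% bovine blood and incubated 48 h at 39 °C in an anaerobe chamber under N2/CO2/H2 (80:10:10).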

Structure (SMILES)	MIC
O=C(O)c1cn(-c2ccc(F)cc2)c2cc(N3C[C@@H]4C[C@H]3CN4)c(F)cc2c1=O	0.1 µg/mL (≈ 0.252 µM)
CN1C2CC[C@@H]1CCN(c1nc3c(cc1F)c(=O)c(C(=O)O)cn3C1CC1)C2	0.2 µg/mL (≈ 0.518 µM)
CN1[C@@H]2CC[C@H]1CN(c1cc3c(cc1F)c(=O)c(C(=O)O)cn3C)C2	0.78 µg/mL (≈ 2.26 µM)
O=C(O)c1cn(C2CC2)c2c(F)c(N3CCN4CCC3CC4)c(F)cc2c1=O	0.01 µg/mL (≈ 0.0257 µM)
C=Cn1cc(C(=O)O)c(=O)c2cc(F)c(N3C[C@H]4CC[C@@H](C3)N4C)cc21	0.2 µg/mL (≈ 0.56 µM)

Test system: Phocaeicola vulgatus
Test: In vitro antibacterial activity against anaerobically grown Bacteroides vulgatus (78D029)
Assay type: functional
Conditions: not given
Outline: as §2

Structure (SMILES)	MIC
O=C(O)c1cn(-c2ccc(F)cc2)c2cc(N3C[C@@H]4C[C@H]3CN4)c(F)cc2c1=O	3.13 µg/mL (≈ 7.88 µM)
CN1C2CC[C@@H]1CCN(c1nc3c(cc1F)c(=O)c(C(=O)O)cn3C1CC1)C2	> 3.13 µg/mL
CN1[C@@H]2CC[C@H]1CN(c1cc3c(cc1F)c(=O)c(C(=O)O)cn3C)C2	12.5 µg/mL (≈ 36.2 µM)
O=C(O)c1cn(C2CC2)c2c(F)c(N3CCN4CCC3CC4)c(F)cc2c1=O	0.1 µg/mL (≈ 0.257 µM)
C=Cn1cc(C(=O)O)c(=O)c2cc(F)c(N3C[C@H]4CC[C@@H](C3)N4C)cc21	6.25 µg/mL (≈ 17.5 µM)

Test system: Salmonella enterica
Test: In vitro antibacterial activity against aerobically grown Salmonella choleraesuis (58B015)
Assay type: functional
Conditions: not given

Structure (SMILES)	MIC
O=C(O)c1cn(-c2ccc(F)cc2)c2cc(N3C[C@@H]4C[C@H]3CN4)c(F)cc2c1=O	0.2 µg/mL (≈ 0.503 µM)
CN1C2CC[C@@H]1CCN(c1nc3c(cc1F)c(=O)c(C(=O)O)cn3C1CC1)C2	0.78 µg/mL (≈ 2.02 µM)
CN1[C@@H]2CC[C@H]1CN(c1cc3c(cc1F)c(=O)c(C(=O)O)cn3C)C2	3.13 µg/mL (≈ 9.06 µM)
O=C(O)c1cn(C2CC2)c2c(F)c(N3CCN4CCC3CC4)c(F)cc2c1=O	0.01 µg/mL (≈ 0.0257 µM)
C=Cn1cc(C(=O)O)c(=O)c2cc(F)c(N3C[C@H]4CC[C@@H](C3)N4C)cc21	0.78 µg/mL (≈ 2.18 µM)

Test system: Bordetella bronchiseptica
Test: In vitro antibacterial activity against aerobically grown Bordetella bronchiseptica (73A009)
Assay type: functional
Conditions: not given
Outline: as §1

Structure (SMILES)	MIC
O=C(O)c1cn(-c2ccc(F)cc2)c2cc(N3C[C@@H]4C[C@H]3CN4)c(F)cc2c1=O	> 1.56 µg/mL
CN1C2CC[C@@H]1CCN(c1nc3c(cc1F)c(=O)c(C(=O)O)cn3C1CC1)C2	0.78 µg/mL (≈ 2.02 µM)
CN1[C@@H]2CC[C@H]1CN(c1cc3c(cc1F)c(=O)c(C(=O)O)cn3C)C2	> 25 µg/mL
O=C(O)c1cn(C2CC2)c2c(F)c(N3CCN4CCC3CC4)c(F)cc2c1=O	0.39 µg/mL (≈ 1 µM)
C=Cn1cc(C(=O)O)c(=O)c2cc(F)c(N3C[C@H]4CC[C@@H](C3)N4C)cc21	12.5 µg/mL (≈ 35 µM)

Test system: Staphylococcus aureus
Test: In vitro antibacterial activity against aerobically grown Staphylococcus aureus (54B004)
Assay type: functional
Conditions: not given
Outline: as §1

Structure (SMILES)	MIC
O=C(O)c1cn(-c2ccc(F)cc2)c2cc(N3C[C@@H]4C[C@H]3CN4)c(F)cc2c1=O	0.78 µg/mL (≈ 1.96 µM)
CN1C2CC[C@@H]1CCN(c1nc3c(cc1F)c(=O)c(C(=O)O)cn3C1CC1)C2	0.78 µg/mL (≈ 2.02 µM)
CN1[C@@H]2CC[C@H]1CN(c1cc3c(cc1F)c(=O)c(C(=O)O)cn3C)C2	0.2 µg/mL (≈ 0.579 µM)
O=C(O)c1cn(C2CC2)c2c(F)c(N3CCN4CCC3CC4)c(F)cc2c1=O	0.05 µg/mL (≈ 0.128 µM)
C=Cn1cc(C(=O)O)c(=O)c2cc(F)c(N3C[C@H]4CC[C@@H](C3)N4C)cc21	0.2 µg/mL (≈ 0.56 µM)

Test system: Escherichia coli
Test: Escherichia coli DNA cleavage endpoint value which is the minimum amount required (in micro g/mL) to induce detectable cleavage of supercoiled pBR322 substrate to linear form (gyrase)
Assay type: functional
Conditions: read-out: MIC
Outline: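 DNA gyrase A and B subunits were purified from E. coli overproducers. About 2 units of holoenzyme were incubated with pBR322 in Tris-HCl pH 7.5 containing MgCl2, spermidine, DTT, 0.2 mM ATP, BSA and tRNA. Drug was added as 2-fold serial dilutions, and reactions ran for 60 min at 25 °C. Reactions were stopped with SDS and proteinase K, then run on agarose and stained with ethidium. The endpoint was the lowest concentration giving detectable linear DNA.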

Structure (SMILES)	minimum concentration inducing gyrase-mediated DNA cleavage
O=C(O)c1cn(-c2ccc(F)cc2)c2cc(N3C[C@@H]4C[C@H]3CN4)c(F)cc2c1=O	1.56 µg/mL
CN1C2CC[C@@H]1CCN(c1nc3c(cc1F)c(=O)c(C(=O)O)cn3C1CC1)C2	3.12 µg/mL
CN1[C@@H]2CC[C@H]1CN(c1cc3c(cc1F)c(=O)c(C(=O)O)cn3C)C2	3.12 µg/mL
O=C(O)c1cn(C2CC2)c2c(F)c(N3CCN4CCC3CC4)c(F)cc2c1=O	0.39 µg/mL
C=Cn1cc(C(=O)O)c(=O)c2cc(F)c(N3C[C@H]4CC[C@@H](C3)N4C)cc21	0.39 µg/mL

Test system: not listed separately
Test: In vitro antibacterial activity against Aerobically grown Pasteurella haemolytica (59B018)
Assay type: functional
Conditions: Mannheimia haemolytica
Outline: as §1

Structure (SMILES)	MIC
O=C(O)c1cn(-c2ccc(F)cc2)c2cc(N3C[C@@H]4C[C@H]3CN4)c(F)cc2c1=O	0.1 µg/mL (≈ 0.252 µM)
CN1C2CC[C@@H]1CCN(c1nc3c(cc1F)c(=O)c(C(=O)O)cn3C1CC1)C2	0.39 µg/mL (≈ 1.01 µM)
CN1[C@@H]2CC[C@H]1CN(c1cc3c(cc1F)c(=O)c(C(=O)O)cn3C)C2	0.2 µg/mL (≈ 0.579 µM)
O=C(O)c1cn(C2CC2)c2c(F)c(N3CCN4CCC3CC4)c(F)cc2c1=O	0.01 µg/mL (≈ 0.0257 µM)
C=Cn1cc(C(=O)O)c(=O)c2cc(F)c(N3C[C@H]4CC[C@@H](C3)N4C)cc21	0.39 µg/mL (≈ 1.09 µM)

Test system: Pasteurella multocida
Test: In vitro antibacterial activity against aerobically grown Pasteurella multocida (59A006)
Assay type: functional
Conditions: not given
Outline: as §1

Structure (SMILES)	MIC
O=C(O)c1cn(-c2ccc(F)cc2)c2cc(N3C[C@@H]4C[C@H]3CN4)c(F)cc2c1=O	0.02 µg/mL (≈ 0.0503 µM)
CN1C2CC[C@@H]1CCN(c1nc3c(cc1F)c(=O)c(C(=O)O)cn3C1CC1)C2	0.1 µg/mL (≈ 0.259 µM)
CN1[C@@H]2CC[C@H]1CN(c1cc3c(cc1F)c(=O)c(C(=O)O)cn3C)C2	0.78 µg/mL (≈ 2.26 µM)
O=C(O)c1cn(C2CC2)c2c(F)c(N3CCN4CCC3CC4)c(F)cc2c1=O	0.002 µg/mL (≈ 0.00514 µM)
C=Cn1cc(C(=O)O)c(=O)c2cc(F)c(N3C[C@H]4CC[C@@H](C3)N4C)cc21	0.1 µg/mL (≈ 0.28 µM)

Test system: Trueperella pyogenes
Test: In vitro antibacterial activity against anaerobically grown Actinomyces pyogenes (14D002)
Assay type: functional
Conditions: not given
Outline: as §2

Structure (SMILES)	MIC
O=C(O)c1cn(-c2ccc(F)cc2)c2cc(N3C[C@@H]4C[C@H]3CN4)c(F)cc2c1=O	3.13 µg/mL (≈ 7.88 µM)
CN1C2CC[C@@H]1CCN(c1nc3c(cc1F)c(=O)c(C(=O)O)cn3C1CC1)C2	> 3.13 µg/mL
CN1[C@@H]2CC[C@H]1CN(c1cc3c(cc1F)c(=O)c(C(=O)O)cn3C)C2	3.13 µg/mL (≈ 9.06 µM)
O=C(O)c1cn(C2CC2)c2c(F)c(N3CCN4CCC3CC4)c(F)cc2c1=O	0.39 µg/mL (≈ 1 µM)
C=Cn1cc(C(=O)O)c(=O)c2cc(F)c(N3C[C@H]4CC[C@@H](C3)N4C)cc21	3.13 µg/mL (≈ 8.76 µM)

From ChEMBL document CHEMBL1126160, “Synthesis and structure-activity relationships of 7-diazabicycloalkylquinolones, including danofloxacin, a new quinolone antibacterial agent for veterinary medicine” (J Med Chem, 1992)
